According to ChEMBL document CHEMBL5696442, “Discovery of type II inhibitors of TGFβ-activated kinase 1 (TAK1) and mitogen-activated protein kinase kinase kinase kinase 2 (MAP4K2)” (J Med Chem, 2015):

What was measured:
Type in all cases: cell-based
[1] = target: T1, Ephrin type-B receptor 4 (Homo sapiens) (UniProt P54760); assay: Inhibition of EphB4 ACT labeling site in human Huh-7 cells at 1 uM by KiNativ Profiling analysis relative to control
T1 sequence (whole entry): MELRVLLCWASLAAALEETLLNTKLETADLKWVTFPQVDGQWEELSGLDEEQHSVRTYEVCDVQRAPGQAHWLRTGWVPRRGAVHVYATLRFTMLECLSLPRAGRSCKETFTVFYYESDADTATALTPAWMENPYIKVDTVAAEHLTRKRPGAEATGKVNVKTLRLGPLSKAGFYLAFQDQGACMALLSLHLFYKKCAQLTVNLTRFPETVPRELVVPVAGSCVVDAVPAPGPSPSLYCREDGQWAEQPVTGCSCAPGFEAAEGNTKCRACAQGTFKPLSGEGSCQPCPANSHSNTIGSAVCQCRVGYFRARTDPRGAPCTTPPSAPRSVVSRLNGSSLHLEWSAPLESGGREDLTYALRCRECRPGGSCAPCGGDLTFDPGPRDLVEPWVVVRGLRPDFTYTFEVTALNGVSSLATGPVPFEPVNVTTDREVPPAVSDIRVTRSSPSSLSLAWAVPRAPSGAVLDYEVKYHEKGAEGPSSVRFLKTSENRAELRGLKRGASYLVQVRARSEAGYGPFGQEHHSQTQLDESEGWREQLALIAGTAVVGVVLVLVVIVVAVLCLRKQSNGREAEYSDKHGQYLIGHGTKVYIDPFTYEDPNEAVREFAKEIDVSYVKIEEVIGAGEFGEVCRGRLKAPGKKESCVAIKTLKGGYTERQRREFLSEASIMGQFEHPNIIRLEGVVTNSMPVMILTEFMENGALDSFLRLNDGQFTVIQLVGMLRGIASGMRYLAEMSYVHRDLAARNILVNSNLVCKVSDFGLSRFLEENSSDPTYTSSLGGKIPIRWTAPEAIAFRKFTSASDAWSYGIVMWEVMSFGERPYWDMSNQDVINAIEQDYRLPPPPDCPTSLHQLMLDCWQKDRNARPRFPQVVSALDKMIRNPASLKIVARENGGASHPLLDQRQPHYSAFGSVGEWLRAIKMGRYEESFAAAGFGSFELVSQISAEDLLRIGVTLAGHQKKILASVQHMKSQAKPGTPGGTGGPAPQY

[2] = target: T2, Mitogen-activated protein kinase 13 (Homo sapiens) (UniProt O15264); assay: Inhibition of p38 delta Lys2 labeling site in human A-375 cells at 0.05 uM by KiNativ Profiling analysis relative to control
T2 sequence (whole entry): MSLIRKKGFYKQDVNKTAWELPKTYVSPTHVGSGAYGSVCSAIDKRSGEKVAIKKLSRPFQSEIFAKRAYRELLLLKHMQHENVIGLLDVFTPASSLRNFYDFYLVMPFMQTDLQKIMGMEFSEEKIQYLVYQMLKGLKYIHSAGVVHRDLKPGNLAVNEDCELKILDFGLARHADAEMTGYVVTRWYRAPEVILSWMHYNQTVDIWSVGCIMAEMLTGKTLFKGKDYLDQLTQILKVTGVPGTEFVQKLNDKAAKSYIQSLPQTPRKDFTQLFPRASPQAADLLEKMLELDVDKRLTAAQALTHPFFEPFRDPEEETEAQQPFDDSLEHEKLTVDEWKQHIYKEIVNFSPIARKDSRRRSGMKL

[3] = target: Cyclin-dependent kinase 1 (Homo sapiens) (UniProt P06493); assay: Inhibition of CDC2 Lys2 labeling site harbouring VLHRDLKPQNLLIDDKGTIK in human A-375 cells at 0.05 uM by KiNativ Profiling analysis relative to control
[4] = target: Ribosomal protein S6 kinase alpha-3 (Homo sapiens) (UniProt P51812); assay: Inhibition of RSK2 domain2 Lys2 labeling site in human A-375 cells at 5 uM by KiNativ Profiling analysis relative to control
Method in brief: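 Live A375 melanoma cells treated with compound at 5 or 0.5 μM, then lysed. Lysate kinases were labeled with a lysine-reactive ATP or ADP-biotin probe. Inhibition was read as protection of labeling sites from the probe.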

[5] = target: Cyclin-dependent kinase 6 (Homo sapiens) (UniProt Q00534); assay: Inhibition of CDK6 Lys2 labeling site in human A-375 cells at 5 uM by KiNativ Profiling analysis relative to control
Method in brief: (§1)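 Intact A375 melanoma cells were treated with compound at 5 or 0.5 μM, then lysed. Lysate kinases were labeled with a lysine-reactive ATP or ADP-biotin probe (KiNativ). Inhibition is read as protection of each kinase labeling site from probe labeling.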

[6] = target: 5'-AMP-activated protein kinase catalytic subunit alpha-2 (Homo sapiens) (UniProt P54646); assay: Inhibition of AMPKa2 Lys1 labeling site in human A-375 cells at 5 uM by KiNativ Profiling analysis relative to control
Method in brief: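 Live A375 melanoma cells were treated with compound at 5 or 0.5 μM, then lysed. The lysates were labeled with a lysine-reactive ATP or ADP-biotin probe. Kinase protection from probe labeling was measured by KiNativ.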

[7] = target: Tyrosine-protein kinase ABL2 (Homo sapiens, UniProt P42684); assay: Inhibition of ARG ACT labeling site in human A-375 cells at 5 uM by KiNativ Profiling analysis relative to control; method in brief: as §1
[8] = target: Tyrosine-protein kinase ABL1 (Homo sapiens, UniProt P00519); assay: Inhibition of ABL ACT labeling site in human A-375 cells at 5 uM by KiNativ Profiling analysis relative to control; method in brief: as §1
Tyrosine-protein kinase ABL1, sequence (P00519 whole entry): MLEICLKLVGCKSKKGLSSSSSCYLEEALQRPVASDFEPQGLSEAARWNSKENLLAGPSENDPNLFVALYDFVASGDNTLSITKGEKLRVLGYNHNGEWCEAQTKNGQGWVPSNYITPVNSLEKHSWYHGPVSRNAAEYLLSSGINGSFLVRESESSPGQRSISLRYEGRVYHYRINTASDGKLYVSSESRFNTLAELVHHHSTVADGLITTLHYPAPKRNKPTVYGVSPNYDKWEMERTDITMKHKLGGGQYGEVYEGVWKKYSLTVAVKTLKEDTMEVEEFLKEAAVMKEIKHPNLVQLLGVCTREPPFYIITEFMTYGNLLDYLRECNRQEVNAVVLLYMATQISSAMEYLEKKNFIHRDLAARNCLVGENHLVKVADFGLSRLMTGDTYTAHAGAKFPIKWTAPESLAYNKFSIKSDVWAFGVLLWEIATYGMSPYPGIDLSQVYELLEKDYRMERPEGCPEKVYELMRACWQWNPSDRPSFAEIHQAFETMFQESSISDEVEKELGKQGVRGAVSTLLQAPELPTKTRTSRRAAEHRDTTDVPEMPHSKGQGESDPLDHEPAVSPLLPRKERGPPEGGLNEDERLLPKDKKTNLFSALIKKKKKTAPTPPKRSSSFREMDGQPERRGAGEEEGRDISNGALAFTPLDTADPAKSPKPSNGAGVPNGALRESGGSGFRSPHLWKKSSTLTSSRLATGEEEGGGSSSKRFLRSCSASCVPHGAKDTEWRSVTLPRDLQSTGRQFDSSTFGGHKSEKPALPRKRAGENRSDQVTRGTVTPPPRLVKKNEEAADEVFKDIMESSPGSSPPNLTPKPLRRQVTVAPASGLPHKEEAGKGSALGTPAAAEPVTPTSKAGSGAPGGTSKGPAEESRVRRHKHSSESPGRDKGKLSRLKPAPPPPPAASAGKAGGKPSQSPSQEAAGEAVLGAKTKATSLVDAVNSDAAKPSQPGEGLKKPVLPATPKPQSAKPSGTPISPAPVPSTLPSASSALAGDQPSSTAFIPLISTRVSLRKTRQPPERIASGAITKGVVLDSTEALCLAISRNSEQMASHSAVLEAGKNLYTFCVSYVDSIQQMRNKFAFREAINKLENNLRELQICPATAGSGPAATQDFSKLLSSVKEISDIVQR

Cyclin-dependent kinase 1 (Homo sapiens), sequence (P06493 whole entry, looked up, the tested form may be a part): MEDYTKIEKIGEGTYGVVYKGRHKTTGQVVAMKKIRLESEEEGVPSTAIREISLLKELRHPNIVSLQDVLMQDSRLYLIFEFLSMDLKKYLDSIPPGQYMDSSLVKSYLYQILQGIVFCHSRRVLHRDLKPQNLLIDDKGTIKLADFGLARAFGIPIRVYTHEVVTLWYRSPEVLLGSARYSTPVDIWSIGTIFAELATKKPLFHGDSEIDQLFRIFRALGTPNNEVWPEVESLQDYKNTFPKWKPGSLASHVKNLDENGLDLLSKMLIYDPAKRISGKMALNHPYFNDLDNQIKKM
Cyclin-dependent kinase 6 (Homo sapiens), sequence (Q00534 whole entry): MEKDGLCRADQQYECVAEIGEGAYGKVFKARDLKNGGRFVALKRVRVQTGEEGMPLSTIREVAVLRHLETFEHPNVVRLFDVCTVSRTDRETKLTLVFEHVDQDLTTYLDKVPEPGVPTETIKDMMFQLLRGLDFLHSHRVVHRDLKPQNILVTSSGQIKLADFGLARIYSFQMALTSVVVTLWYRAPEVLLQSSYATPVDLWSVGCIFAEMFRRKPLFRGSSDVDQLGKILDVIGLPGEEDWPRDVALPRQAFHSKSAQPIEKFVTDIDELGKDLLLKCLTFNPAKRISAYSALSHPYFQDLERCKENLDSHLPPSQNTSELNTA
Ribosomal protein S6 kinase alpha-3 (Homo sapiens), sequence (P51812 whole entry, the tested form may be a part): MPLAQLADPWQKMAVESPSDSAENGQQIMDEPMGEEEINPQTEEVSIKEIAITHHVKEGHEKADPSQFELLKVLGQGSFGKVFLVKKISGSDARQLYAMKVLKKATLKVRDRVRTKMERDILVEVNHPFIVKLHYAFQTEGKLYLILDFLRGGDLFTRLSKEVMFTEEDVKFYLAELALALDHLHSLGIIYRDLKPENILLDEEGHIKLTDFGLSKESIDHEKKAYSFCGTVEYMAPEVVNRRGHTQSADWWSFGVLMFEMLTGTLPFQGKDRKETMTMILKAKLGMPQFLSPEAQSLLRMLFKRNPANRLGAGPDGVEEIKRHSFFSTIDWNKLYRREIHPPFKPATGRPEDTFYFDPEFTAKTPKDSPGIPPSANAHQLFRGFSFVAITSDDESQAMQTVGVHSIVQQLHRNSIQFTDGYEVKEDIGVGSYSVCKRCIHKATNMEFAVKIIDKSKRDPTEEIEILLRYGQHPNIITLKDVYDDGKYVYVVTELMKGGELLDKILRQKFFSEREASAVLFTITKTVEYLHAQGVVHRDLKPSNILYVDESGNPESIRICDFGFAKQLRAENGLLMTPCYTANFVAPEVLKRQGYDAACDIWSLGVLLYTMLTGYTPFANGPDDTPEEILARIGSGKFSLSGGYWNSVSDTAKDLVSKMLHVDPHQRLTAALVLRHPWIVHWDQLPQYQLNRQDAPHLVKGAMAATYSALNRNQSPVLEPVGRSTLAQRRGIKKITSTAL
5'-AMP-activated protein kinase catalytic subunit alpha-2 (Homo sapiens), sequence (P54646 whole entry, looked up): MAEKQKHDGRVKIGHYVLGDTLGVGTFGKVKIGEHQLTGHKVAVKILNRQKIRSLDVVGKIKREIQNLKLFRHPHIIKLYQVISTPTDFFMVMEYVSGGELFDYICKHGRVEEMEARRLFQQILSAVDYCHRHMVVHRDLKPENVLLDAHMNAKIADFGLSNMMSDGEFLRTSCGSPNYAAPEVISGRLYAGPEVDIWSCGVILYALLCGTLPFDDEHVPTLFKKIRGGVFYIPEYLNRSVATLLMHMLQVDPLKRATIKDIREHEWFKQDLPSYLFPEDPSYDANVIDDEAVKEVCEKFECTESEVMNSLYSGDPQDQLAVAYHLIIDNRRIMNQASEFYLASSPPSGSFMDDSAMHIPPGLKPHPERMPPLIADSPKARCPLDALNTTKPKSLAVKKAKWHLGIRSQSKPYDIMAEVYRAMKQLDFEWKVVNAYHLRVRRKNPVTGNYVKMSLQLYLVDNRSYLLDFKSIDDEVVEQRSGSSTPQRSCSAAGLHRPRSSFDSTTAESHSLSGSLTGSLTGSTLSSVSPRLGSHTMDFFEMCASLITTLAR
Tyrosine-protein kinase ABL2, sequence (P42684 whole entry): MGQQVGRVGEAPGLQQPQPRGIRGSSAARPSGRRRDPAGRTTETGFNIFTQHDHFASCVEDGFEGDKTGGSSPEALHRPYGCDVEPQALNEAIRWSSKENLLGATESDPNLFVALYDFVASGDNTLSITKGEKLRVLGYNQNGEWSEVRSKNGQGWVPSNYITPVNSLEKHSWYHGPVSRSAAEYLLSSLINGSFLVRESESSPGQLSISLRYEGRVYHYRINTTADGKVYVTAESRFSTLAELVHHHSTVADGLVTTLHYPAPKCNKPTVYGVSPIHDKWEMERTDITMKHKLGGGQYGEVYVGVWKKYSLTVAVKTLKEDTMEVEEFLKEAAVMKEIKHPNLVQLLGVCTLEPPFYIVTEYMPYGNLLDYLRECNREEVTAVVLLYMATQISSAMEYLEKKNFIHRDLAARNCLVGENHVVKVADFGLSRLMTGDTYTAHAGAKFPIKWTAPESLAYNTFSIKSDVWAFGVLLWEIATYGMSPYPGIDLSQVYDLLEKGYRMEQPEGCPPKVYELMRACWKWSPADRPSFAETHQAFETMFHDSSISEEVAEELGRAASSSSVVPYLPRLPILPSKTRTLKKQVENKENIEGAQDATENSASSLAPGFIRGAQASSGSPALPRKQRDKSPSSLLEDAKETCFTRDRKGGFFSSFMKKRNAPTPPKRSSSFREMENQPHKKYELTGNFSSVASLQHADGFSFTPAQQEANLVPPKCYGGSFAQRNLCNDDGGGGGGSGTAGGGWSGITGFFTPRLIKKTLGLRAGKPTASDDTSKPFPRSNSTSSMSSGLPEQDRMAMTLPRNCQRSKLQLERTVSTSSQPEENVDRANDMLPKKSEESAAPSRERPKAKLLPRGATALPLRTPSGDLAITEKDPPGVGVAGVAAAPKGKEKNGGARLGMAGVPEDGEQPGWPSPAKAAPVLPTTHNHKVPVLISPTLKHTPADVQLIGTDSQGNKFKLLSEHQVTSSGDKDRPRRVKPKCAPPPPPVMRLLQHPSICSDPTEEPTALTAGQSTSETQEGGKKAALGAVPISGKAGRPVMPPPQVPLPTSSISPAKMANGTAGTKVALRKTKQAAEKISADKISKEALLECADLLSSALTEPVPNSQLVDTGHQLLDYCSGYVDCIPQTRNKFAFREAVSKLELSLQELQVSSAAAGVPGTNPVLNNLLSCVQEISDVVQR

| Structure (SMILES) | inhibition [1] [%] | inhibition [2] [%] | inhibition [3] [%] | inhibition [4] [%] | inhibition [5] [%] | inhibition [6] [%] | inhibition [7] [%] | inhibition [8] [%] |
| --- | --- | --- | --- | --- | --- | --- | --- | --- |
| CNc1cc(Oc2cc(C(=O)Nc3cc(N4CCN(C)CC4)cc(C(F)(F)F)c3)ccc2C)ncn1 | 75.4 | – | – | – | – | – | – | – |
| CCN1CCN(Cc2ccc(NC(=O)c3ccc(C)c(/C=C/c4cnc5[nH]ccc5c4OC)c3)cc2C(F)(F)F)CC1 | – | 24.3 | 6.4 | 23.7 | -2.3 | 37 | > 98 | > 98 |
| CCN1CCN(Cc2ccc(NC(=O)c3ccc(C)c(Oc4ccnc5[nH]ccc45)c3)cc2C(F)(F)F)CC1 | 12.1 | 64.9 | -2.9 | 14.4 | 6.8 | 11.6 | > 98 | > 98 |
